# Experimental data published in ChEMBL document CHEMBL1143827, “In vitro activity of 2,4-diamino-6-[2-(phosphonomethoxy)ethoxy]-pyrimidine against multidrug-resistant hepatitis B virus mutants” (Antimicrob Agents Chemother, 2007).
# Tests used:
# [1] = test system: Hepatitis B virus; assay: Inhibition of wild type HBV replication in Huh7 cells; assay type: functional, organism-based; details: Huh-7
# How it was run: (§1)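 Huh7 hepatoma cells were transiently transfected with plasmids carrying 1.1 genome units of wild-type HBV under a chicken beta-actin promoter, then treated with drug across a range starting at 0 μM (up to 100 μM for some drugs). Intracellular HBV DNA was purified and analysed by Southern blot to derive EC50. Values are means of at least three independent experiments, each run in triplicate.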
# [2] = Effect on cell viability in human Huh7 cells; assay type: cell-based, Huh-7
# How it was run: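 Huh7 cells were exposed to drug, and viability was read as neutral red dye uptake. CC50 is the concentration that cut uptake by 50%, given as mean ± SD of three independent experiments run in quadruplicate.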
# [3] = test system: Hepatitis B virus; assay: Antiviral activity against wild type HBV assessed as inhibition of replication; assay type: functional, organism-based; how it was run: as §1
# [4] = test system: Hepatitis B virus; assay: Antiviral activity against adenofir-resistant HBV with reverse transcriptase N236T mutant assessed as inhibition of replication; assay type: functional, organism-based
# How it was run: (§2)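 Huh7 cells transiently transfected with plasmids carrying 1.1 genome units of mutant or wild-type HBV under the chicken beta-actin promoter. Drug range was 0 to 100 μM for PMEO-DAPym, lamivudine, adefovir and tenofovir. Intracellular HBV DNA was purified and analysed by Southern blot to give EC50. Values are means of at least three independent experiments, each run in triplicate.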
# [5] = test system: Hepatitis B virus; assay: Fold resistance, ratio of lamivudine-resistant HBV with reverse transcriptase V173L/L180/M204V mutant to wild-type HBV genotype H; assay type: functional
# How it was run: (§3)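 Each mutant and its corresponding wild-type strain were transfected into Huh7 cells and treated in parallel with the same drug concentration range, with HBV DNA read by Southern blot. Fold resistance = mutant EC50 / corresponding wild-type EC50. Uses means of at least three independent experiments, each in triplicate.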
# [6] = test system: Hepatitis B virus; assay: Fold resistance, ratio of Lamivudine -adenofir-resistant HBV with reverse transcriptase V173L/L180M/A181V mutant to wildtype HBV genotype E; assay type: functional; how it was run: as §3
# [7] = test system: Hepatitis B virus; assay: Fold resistance, ratio of Lamivudine -adenofir-resistant with HBV reverse transcriptase V173L/L180M/A181V/M204V mutant to wildtype HBV genotype E; assay type: functional; how it was run: as §3
# [8] = test system: Hepatitis B virus; assay: Fold resistance, ratio of lamivudine -adenofir-resistant with HBV reverse transcriptase V173L/L180M/A181V/M204V/N236T mutant to wild-type HBV genotype E; assay type: functional; how it was run: as §3
# [9] = test system: Hepatitis B virus; assay: Fold resistance, ratio of Lamivudine -adenofir-resistant with HBV reverse transcriptase V173L/L180M/A181V/N236T mutant to wildtype HBV genotype E; assay type: functional; how it was run: as §3
# [10] = test system: Hepatitis B virus; assay: Fold resistance, ratio of entecavir-resistant HBV with reverse transcriptase L180M/S202G/M204V mutant to wild-type HBV genotype H; assay type: functional; how it was run: as §3
# [11] = test system: Hepatitis B virus; assay: Antiviral activity against lamivudine-resistant HBV with reverse transcriptase L180M/M204V mutant assessed as inhibition of replication; assay type: functional, organism-based; how it was run: as §2
# [12] = test system: Hepatitis B virus; assay: Antiviral activity against lamivudine-adefovir-resistant HBV with reverse transcriptase L180M/M204V/N236T mutant assessed as inhibition of replication; assay type: functional, organism-based; how it was run: as §2
# [13] = test system: Hepatitis B virus; assay: Fold resistance, ratio of EC50 for adenofir-resistant HBV with reverse transcriptase N236T mutant to EC50 for wild-type HBV; assay type: functional; how it was run: as §3
# [14] = test system: Hepatitis B virus; assay: Fold resistance, ratio of EC50 for lamivudine-resistant HBV with reverse transcriptase L180M/M204V mutant to EC50 for wild-type HBV; assay type: functional; how it was run: as §3
# [15] = test system: Hepatitis B virus; assay: Fold resistance, ratio of EC50 for lamivudine-adefovir-resistant HBV with reverse transcriptase L180M/M204V/N236T mutant to EC50 for wild-type HBV; assay type: functional; how it was run: as §3
# [16] = test system: Hepatitis B virus; assay: Antiviral activity against wild type HBV genotype H assessed as inhibition of replication; assay type: functional, organism-based; how it was run: as §1
# [17] = test system: Hepatitis B virus; assay: Antiviral activity against wild type HBV genotype E assessed as inhibition of replication; assay type: functional, organism-based; how it was run: as §1
# [18] = test system: Hepatitis B virus; assay: Antiviral activity against lamivudine-resistant HBV with reverse transcriptase L180M/M204V mutant; assay type: functional, organism-based; how it was run: as §2
# [19] = test system: Hepatitis B virus; assay: Antiviral activity against lamivudine-resistant HBV with reverse transcriptase L180M/A181V mutant; assay type: functional, organism-based; how it was run: as §2
# [20] = test system: Hepatitis B virus; assay: Antiviral activity against lamivudine-resistant HBV with reverse transcriptase V173L/L180/M204V mutant; assay type: functional, organism-based; how it was run: as §2
# [21] = test system: Hepatitis B virus; assay: Antiviral activity against lamivudine-adenofir-resistant HBV with reverse transcriptase V173L/L180M/A181V mutant; assay type: functional, organism-based; how it was run: as §2
# [22] = test system: Hepatitis B virus; assay: Antiviral activity against Lamivudine -adenofir-resistant HBV with reverse transcriptase V173L/L180M/A181V/M204V mutant; assay type: functional, organism-based; how it was run: as §2
# [23] = test system: Hepatitis B virus; assay: Antiviral activity against Lamivudine -adenofir-resistant HBV with reverse transcriptase V173L/L180M/A181V/M204V/N236T mutant; assay type: functional, organism-based; how it was run: as §2
# [24] = test system: Hepatitis B virus; assay: Antiviral activity against lamivudine-adenofir-resistant HBV with reverse transcriptase V173L/L180M/A181V/N236T mutant; assay type: functional, organism-based; how it was run: as §2
# [25] = test system: Hepatitis B virus; assay: Antiviral activity against entecavir-resistant HBV with reverse transcriptase L180M/S202G/M204V mutant; assay type: functional, organism-based; how it was run: as §2
# [26] = test system: Hepatitis B virus; assay: Fold resistance, ratio of lamivudine-resistant HBV with reverse transcriptase L180M/M204V mutant to wild-type HBV genotype E; assay type: functional; how it was run: as §3
# [27] = test system: Hepatitis B virus; assay: Fold resistance, ratio of lamivudine-resistant HBV with reverse transcriptase L180M/A181V mutant to wild-type HBV genotype E; assay type: functional; how it was run: as §3
compound,measurement,setting,value
C[C@H](Cn1cnc2c(N)ncnc21)OCP(=O)(O)O [TENOFOVIR ANHYDROUS],EC50,[1],16 µM
same,CC50,[2],> 1000 µM
same,EC50,[3],10.3 µM
same,EC50,[4],46 µM
same,Ratio EC50,[5],1.2
same,Ratio EC50,[6],1.6
same,Ratio EC50,[7],1.8
same,Ratio EC50,[8],1.8
same,Ratio EC50,[9],1.1
same,Ratio EC50,[10],2
same,EC50,[11],35.2 µM
same,EC50,[12],45.5 µM
same,Ratio EC50,[13],4.5
same,Ratio EC50,[14],3.4
same,Ratio EC50,[15],4.4
same,EC50,[16],13.6 µM
same,EC50,[17],25 µM
same,EC50,[18],27 µM
same,EC50,[19],36 µM
same,EC50,[20],16 µM
same,EC50,[21],42 µM
same,EC50,[22],45 µM
same,EC50,[23],46 µM
same,EC50,[24],28 µM
same,EC50,[25],27 µM
same,Ratio EC50,[26],1.1
same,Ratio EC50,[27],1.4
C=C1[C@H](CO)[C@@H](O)C[C@@H]1n1cnc2c(=O)[nH]c(N)nc21.O [ENTECAVIR],EC50,[1],0.3 µM
same,CC50,[2],125 µM
same,EC50,[3],0.8 µM
same,EC50,[4],0.7 µM
same,Ratio EC50,[5],43
same,Ratio EC50,[6],50
same,Ratio EC50,[7],>=800
same,Ratio EC50,[8],461
same,Ratio EC50,[9],9
same,Ratio EC50,[10],210
same,EC50,[11],5 µM
same,EC50,[12],5 µM
same,Ratio EC50,[13],0.88
same,Ratio EC50,[14],6.25
same,Ratio EC50,[15],6.25
same,EC50,[16],0.09 µM
same,EC50,[17],0.06 µM
same,EC50,[18],10.5 µM
same,EC50,[19],1.5 µM
same,EC50,[20],3.7 µM
same,EC50,[21],2.75 µM
same,EC50,[22],≥ 50 µM
same,EC50,[23],25.4 µM
same,EC50,[24],0.5 µM
same,EC50,[25],18 µM
same,Ratio EC50,[26],175
same,Ratio EC50,[27],28
CC(C)(C)C(=O)OCOP(=O)(COCCn1cnc2c(N)ncnc21)OCOC(=O)C(C)(C)C [ADEFOVIR DIPIVOXIL],EC50,[1],13 µM
same,CC50,[2],365 µM
same,EC50,[3],15.8 µM
same,EC50,[4],50.3 µM
same,Ratio EC50,[5],0.7
same,Ratio EC50,[6],4.8
same,Ratio EC50,[7],4
same,Ratio EC50,[8],7.7
same,Ratio EC50,[9],>10
same,Ratio EC50,[10],1.1
same,EC50,[11],15.5 µM
same,EC50,[12],100 µM
same,Ratio EC50,[13],3.2
same,Ratio EC50,[14],0.98
same,Ratio EC50,[15],6.3
same,EC50,[16],13.6 µM
same,EC50,[17],10 µM
same,EC50,[18],15 µM
same,EC50,[19],27 µM
same,EC50,[20],9.8 µM
same,EC50,[21],48 µM
same,EC50,[22],40 µM
same,EC50,[23],77 µM
same,EC50,[24],> 100 µM
same,EC50,[25],15 µM
same,Ratio EC50,[26],1.5
same,Ratio EC50,[27],2.7
Nc1ccn([C@@H]2CS[C@H](CO)O2)c(=O)n1 [LAMIVUDINE],EC50,[1],1 µM
same,CC50,[2],> 1000 µM
same,EC50,[3],2.48 µM
same,EC50,[4],2.65 µM
same,Ratio EC50,[5],>156
same,Ratio EC50,[6],1000
same,Ratio EC50,[7],>1000
same,Ratio EC50,[8],>1000
same,Ratio EC50,[9],>1000
same,Ratio EC50,[10],>156
same,EC50,[11],> 100 µM
same,EC50,[12],> 100 µM
same,Ratio EC50,[13],1.06
same,Ratio EC50,[14],>40
same,Ratio EC50,[15],>40
same,EC50,[16],0.64 µM
same,EC50,[17],0.1 µM
same,EC50,[18],> 100 µM
same,EC50,[19],80 µM
same,EC50,[20],> 100 µM
same,EC50,[21],100 µM
same,EC50,[22],> 100 µM
same,EC50,[23],> 100 µM
same,EC50,[24],> 100 µM
same,EC50,[25],> 100 µM
same,Ratio EC50,[26],>1000
same,Ratio EC50,[27],800
Nc1cc(OCCOCP(=O)(O)O)nc(N)n1,EC50,[1],4.9 µM
same,CC50,[2],> 1000 µM
same,EC50,[3],4 µM
same,EC50,[4],4.5 µM
same,Ratio EC50,[5],0.9
same,Ratio EC50,[6],4.3
same,Ratio EC50,[7],3.2
same,Ratio EC50,[8],2.1
same,Ratio EC50,[9],5.1
same,Ratio EC50,[10],1
same,EC50,[11],4.7 µM
same,EC50,[12],5.7 µM
same,Ratio EC50,[13],1.1
same,Ratio EC50,[14],1.2
same,Ratio EC50,[15],1.4
same,EC50,[16],4.4 µM
same,EC50,[17],5.6 µM
same,EC50,[18],5.3 µM
same,EC50,[19],27 µM
same,EC50,[20],4.1 µM
same,EC50,[21],24 µM
same,EC50,[22],18 µM
same,EC50,[23],12 µM
same,EC50,[24],29 µM
same,EC50,[25],4.5 µM
same,Ratio EC50,[26],0.9
same,Ratio EC50,[27],4.8
